# PG9 binder = PG9 antibody binding by small molecule. TR-FRET gp120-PG9 antibody binding. inhibition, % at 6.7 µM. 360,000 compounds, 0.43% hits; in the data active means inhibition above about 8.5%
# MC4R barr agon = human MC4R agonism via beta-arrestin; U2OS MC4R beta-arrestin complementation, luminescence; percent of melanotan II response, DMSO zero; 360,000 compounds, 0.98% hits; activation, % at 8.9 µM; AID 540308; P32245;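 active means activation above a per-plate cutoff, the mean activation of sample wells on that plate plus 3 SD, cut at about 8% in these data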
# Target sequence (P32245 whole entry, looked up): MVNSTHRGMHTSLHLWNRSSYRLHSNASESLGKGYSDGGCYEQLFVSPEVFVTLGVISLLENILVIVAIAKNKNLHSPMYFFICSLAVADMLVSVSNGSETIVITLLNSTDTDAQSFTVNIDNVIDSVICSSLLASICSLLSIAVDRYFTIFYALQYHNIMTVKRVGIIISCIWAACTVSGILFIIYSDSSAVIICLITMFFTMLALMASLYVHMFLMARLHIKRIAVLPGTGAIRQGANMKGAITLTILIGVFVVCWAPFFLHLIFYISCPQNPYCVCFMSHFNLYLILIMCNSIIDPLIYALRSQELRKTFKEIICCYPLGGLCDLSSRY
# NR1D1 modulator = Rev-erb alpha (human) modulation | P20393 | Rev-erbα–FITC-DNA binding, fluorescence polarization, 90 min | activity, % at 10 µM | 370,000 compounds, 0.79% hits | AID 1259318;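 active means activity above about 14%, limit read from the data; passing the limit was not always enough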;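 further: 0% = DMSO wells with 35 nM protein and 100% = DMSO wells with 750 nM protein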
# NR2E3 ag-1 = activates human NR2E3 receptor; CHO-S Gal4-NCOR/VP16-NR2E3 two-hybrid, luciferase; Q9Y5X4; AID 602229; 360,000 compounds, 0.35% hits; inhibition of corepressor binding, % at 3.98 µM;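 active means inhibition above the mean of all tested compounds plus 3 SD, cut at about 70% in these data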;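 further: 0% = DMSO with NR2E3 transfected cells and 100% = cells lacking NR2E3 construct; higher means lower luciferase signal from less NR2E3 corepressor binding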
# Target sequence (Q9Y5X4 whole entry, looked up, the tested form may be a part): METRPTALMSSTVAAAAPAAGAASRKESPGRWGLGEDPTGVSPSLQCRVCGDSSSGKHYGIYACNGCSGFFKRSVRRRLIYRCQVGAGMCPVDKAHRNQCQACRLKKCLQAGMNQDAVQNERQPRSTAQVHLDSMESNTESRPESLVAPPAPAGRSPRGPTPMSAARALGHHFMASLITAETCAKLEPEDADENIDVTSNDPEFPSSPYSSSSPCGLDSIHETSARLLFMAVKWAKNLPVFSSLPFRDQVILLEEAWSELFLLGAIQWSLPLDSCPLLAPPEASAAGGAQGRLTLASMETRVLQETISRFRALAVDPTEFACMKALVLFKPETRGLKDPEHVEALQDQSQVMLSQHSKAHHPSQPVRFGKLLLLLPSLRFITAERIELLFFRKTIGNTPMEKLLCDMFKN
# NR2E3 ag-2 = activates human photoreceptor nuclear receptor NR2E3 | Q9Y5X4 | GST-NR2E3/biotin-RetCOR TR-FRET, 1536-well | inhibition of corepressor binding, % at 4.78 µM | 320,000 compounds, 0.12% hits | AID 2300;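 active means percent inhibition above the cutoff of mean plus 3 SD of all tested compounds, set per screening campaign, cut at about 20% in these data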;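 further: 0% = DMSO wells and 100% = biotin wells as full block of FRET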
#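 system = GST-tagged NR2E3 plus biotinylated RetCOR corepressor | input = 1.35 nM GST-NR2E3 | also added = 7 nM biotin-RetCOR | schedule = 5 h incubation at 4 °C | measured by = TR-FRET with europium anti-GST and streptavidin-D2, 340 nm excitation | read-out = percent loss of FRET ratio relative to control wells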
# MC4R antagonist = blocks human MC4R cAMP signaling | MC4R-expressing cells, MTII-stimulated cAMP, LANCE TR-FRET | inhibition, % at 6.5 µM | 360,000 compounds, 0.48% hits;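 active means inhibition above its plate's cutoff, the mean of tested wells on that plate plus 3 SD, cut at about 29% in these data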;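 further: 0% = Melanotan II alone and 100% = Melanotan II plus saturating MCL0020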
#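 System: U2OS cells stably expressing human melanocortin 4 receptor (MC4R). Reagent: Melanotan II challenge after compound preincubation. Doses: 6.5 µM. Times: 30-min compound, 1-h challenge, 1-h detection, room temperature. Measured by: TR-FRET with Eu-cAMP and labeled anti-cAMP, 671 nm. Replicates: singlicate.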
# PG9 bind confirm = PG9 antibody binding, confirmed; shares compounds with PG9 binder; TR-FRET PG9 antibody binding, biochemical; inhibition, % at 6.7 µM; 1,500 compounds, 90% hits; AID 651571; in the data active means inhibition above about 9%
# PGV04 counter = counter-screen for PG9 binders: binding control antibody PGV04; shares compounds with PG9 binder; TR-FRET PGV04 antibody-gp120 binding, biochemical; inhibition, % at 6.7 µM; 1,500 compounds, 95% hits; AID 651604; in the data active means inhibition above about 9.5%
# PG9 bind DR = small molecules binding HIV-1 gp120 antibody PG9; TR-FRET PG9 antibody-gp120 binding inhibition; shares compounds with PG9 binder; 95 tested, under 10 active; IC50, µM; in the data active means IC50 below about 10 µM
# PGV04 binding DR = counter-screen for PG9 binders: binding to control antibody PGV04; shares compounds with PG9 binder; TR-FRET binding to control antibody PGV04; IC50, µM; 95 compounds, 20% hits
# PG126 binding DR = PG126 binding, dose response counter-screen | shares compounds with PG9 binder | TR-FRET binding to antibody PG126, counterscreen | IC50, µM | 95 compounds, 20% hits | AID 651939
# * = called active by the depositor; i = inactive; . = no result given; ! = repeats disagree. In the library only some 2.7% were active in any assay of this set; here they are far more common. Unless noted, no stated cut-off is given here; in the data, active means IC50 below about 9 µM; inactive means the rest.
SMILES,PG9 binder,MC4R barr agon,NR1D1 modulator,NR2E3 ag-1,NR2E3 ag-2,MC4R antagonist,PG9 bind confirm,PGV04 counter,others
CCOC(=O)C1CN(S(=O)(=O)c2cc(OC)ccc2OC)C1,-0.5,-0.9,-1.3,-19.1,1.1,8.1,.,.,
COc1ccccc1OCC(O)CO (centres undefined),-1.2,0.8,-4.2,15.1,2.2,-0.2,.,.,
COc1ccc(Nc2nc3cc(C)ccc3cc2C#N)cc1,10.6*,3.6,11.9,-17.2,4.5,5.6,10.4*,15.0*,
CCCCN(C(=O)c1cccc(-c2ccc(OC(C)=O)cc2)c1)c1c(N)n(CCC)c(=O)[nH]c1=O,0.4,1.4,-4.1,-37.2,.,-0.2,.,.,
CCn1c(SCc2nc(-c3ccccc3)no2)nnc1-c1ccco1,15.4*,-1.8,2.0,-11.8,-0.9,1.9,48.7*,61.4*,
O=C(COC(=O)COc1cccc(F)c1)NCCC1=CCCCC1,-1.6,-3.9,-3.7,-13.9,-3.4,-0.6,.,.,
O=C(CSc1ncnc2c1oc1ccccc12)Nc1cccc(C(F)(F)F)c1,-9.4,5.6,2.0,11.1,7.3,-2.6,.,.,
CCCCCNC(=O)C(c1ccncc1)n1c(=O)c(-c2ccco2)nc2ccccc21 (centres undefined),9.1*,.,-0.5,.,.,.,3.7,5.0,
CC(C)=CCc1cc([C@@H]2COc3c(ccc4c3C=CC(C)(C)O4)C2)c(O)cc1O,1.9,0.7,-1.8,27.1,-2.0,12.2,.,.,
CCOC(=O)c1ccccc1NC(=O)Cn1c(=O)n(Cc2ccccc2)c(=O)c2c(C)c(C)sc21,11.8*,-0.8,5.4,-17.8,-1.0,17.6,4.7,6.6,
CN(C)c1ccc(CNCC2CCCO2)cc1 (centres undefined),-1.8,-0.4,-5.3,-21.3,-0.6,14.8,.,.,
Cc1ccc(-c2noc(-c3cccs3)n2)cc1,8.8*,1.3,8.0,-114.6,-1.6,6.9,26.1*,27.7*,
CCn1c(Cc2ccccc2)nnc1SCC(=O)Nc1nc2ccccc2s1,16.5*,1.7,6.4,-13.2,4.9,2.6,28.5*,40.0*,
CC(Oc1ccccc1)C(=O)NNC(=O)c1cccs1 (centres undefined),-1.8,-2.8,4.2,-56.5,-0.3,-1.3,.,.,
Cc1ccc(OCCC(=O)OCC(=O)c2ccc3c(c2)NC(=O)CO3)cc1,26.6*,2.0,11.4,13.0,6.8,8.0,19.6*,37.8*,
Cc1c(CN2CCN(CC(C)(C)C)C(CCO)C2)[nH]c2ccccc12 (centres undefined),-0.7,-0.5,3.2,-29.1,.,3.4,.,.,
CCOC(=O)/C(=N/Nc1ccccc1)Sc1nnc(CCc2ccccc2)n1-c1ccccc1,-2.5,-2.8,3.3,-30.9,1.7,-5.9,.,.,
O=C(CCCn1c(=O)[nH]c2ccc(Br)cc2c1=O)NCc1ccc(Cl)cc1,15.8*,0.8,15.3,-8.8,-3.2,8.9,18.4*,32.5*,
COc1cc2[nH]c(=S)n(NC(=O)c3ccccc3)c(=O)c2cc1OC,15.8*,-1.2,5.5,-4.5,0.9,14.8,17.9*,15.8*,PG9 bind DR=>67;PGV04 binding DR=i;PG126 binding DR=i
O=C(O)CC(NC(=O)C1CCCCC1)c1ccc(OC2CCCC2)cc1 (centres undefined),-1.4,-2.6,1.0,-23.5,4.0,0.0,.,.,
CCN(CC(=O)Nc1ccc(C)c(F)c1)CC(=O)NC(C)(C)C,-3.3,-2.0,-2.0,10.8,5.2,6.1,.,.,
COC(=O)c1c(NC(=O)C2CCCCC2C(=O)O)sc2c1CCCCC2 (centres undefined),5.1,3.9,-2.8,-168.0,3.8,-5.0,.,.,
Cc1cc(-n2c(C)cc(C(=O)COc3ccc(Cl)cc3C(N)=O)c2C)no1,11.2*,0.7,0.7,-2.5,.,11.9,20.5*,34.1*,
COc1ccc(S(=O)(=O)NNC(=O)c2cc3c4ccccc4n(C)c3s2)cc1,17.8*,7.5,1.5,-8.9,-0.7,4.3,18.9*,30.6*,
COC(=O)C(C(=O)OC)C(c1ccccc1)C(C(=O)c1ccccc1)[N+](=O)[O-] (centres undefined),0.3,-0.8,-4.4,-14.0,-1.8,6.6,.,.,
SMILES,PG9 binder,MC4R barr agon,NR1D1 modulator,NR2E3 ag-1,NR2E3 ag-2,MC4R antagonist,PG9 bind confirm,PGV04 counter,others
Cc1ccc(CNC(=O)c2oc3ccc(S(=O)(=O)N4CCOCC4)cc3c2C)cc1,-2.8,-0.2,2.4,17.3,-0.3,10.4,.,.,
CN1CCc2cccc3c2[C@H]1Cc1ccc(O)c(O)c1-3,10.6*!,-0.6,-2.8,-3.9,2.7,-16.7,12.3*,15.3*,
COc1ccc(C(C)=O)cc1COC(=O)c1c(C)noc1C,0.8,-0.1,-5.7,-35.4,-2.5,-3.3,.,.,
COc1ccc(CCN2C(=O)CCC3=C2CCC3=O)cc1OC,.,.,.,9.7,.,.,.,.,
O=C(CSc1nnc(-c2ccc(Br)cc2)n1C1CCCCC1)N1CCCC1,9.3*,-2.5,-1.0,1.2,0.7,1.4,8.7*,10.2*,
Clc1ccc(OCCCN2CCCCC2)c(Br)c1,-0.8,-0.6,-2.1,-33.1,0.3,-4.8,.,.,
O=C(NCc1cccnc1)c1ccccc1NS(=O)(=O)c1ccccc1,10.8*,-2.9,2.4,-14.6,4.3,6.1,9.5*,19.3*,
CCOC(=O)Cn1c(=NC(=O)CSC(C)=O)sc2cc(OC)ccc21,13.2*,0.2,-1.7,6.8,6.9,4.5,17.8*,22.8*,
Cc1ccc(NC(=O)COC(=O)c2ccc(-n3cccn3)cc2)cc1C,13.0*,-0.8,-7.6,-19.5,8.2,4.4,18.1*,28.7*,
Cc1nc(NCc2ccc(S(N)(=O)=O)cc2)c2c(C)c(C)sc2n1,40.5*,-1.2,15.9,-26.7,-0.8,-2.4,21.5*,30.8*,
COc1ccc(C(=O)OCC(=O)Nc2ccc3[nH]c(=O)[nH]c3c2)cc1,-3.9,-0.9,4.2,-10.4,2.5,10.8,.,.,
CCSc1nnc(NC(=O)CCCOc2ccc(C)cc2)s1,21.0*,1.8,16.3,31.7,18.8,4.7,13.2*,48.7*,
